Measurements as given in ChEMBL document CHEMBL2157877, “Synthesis and pharmacological evaluation of N-substituted 2-(2-oxo-2H-chromen-4-yloxy)propanamide as cyclooxygenase inhibitors” (Bioorg Med Chem Lett, 2012).

Biological target: T1, Prostaglandin G/H synthase 1 (Ovis aries, UniProt P05979)
T1 sequence (P05979 whole entry): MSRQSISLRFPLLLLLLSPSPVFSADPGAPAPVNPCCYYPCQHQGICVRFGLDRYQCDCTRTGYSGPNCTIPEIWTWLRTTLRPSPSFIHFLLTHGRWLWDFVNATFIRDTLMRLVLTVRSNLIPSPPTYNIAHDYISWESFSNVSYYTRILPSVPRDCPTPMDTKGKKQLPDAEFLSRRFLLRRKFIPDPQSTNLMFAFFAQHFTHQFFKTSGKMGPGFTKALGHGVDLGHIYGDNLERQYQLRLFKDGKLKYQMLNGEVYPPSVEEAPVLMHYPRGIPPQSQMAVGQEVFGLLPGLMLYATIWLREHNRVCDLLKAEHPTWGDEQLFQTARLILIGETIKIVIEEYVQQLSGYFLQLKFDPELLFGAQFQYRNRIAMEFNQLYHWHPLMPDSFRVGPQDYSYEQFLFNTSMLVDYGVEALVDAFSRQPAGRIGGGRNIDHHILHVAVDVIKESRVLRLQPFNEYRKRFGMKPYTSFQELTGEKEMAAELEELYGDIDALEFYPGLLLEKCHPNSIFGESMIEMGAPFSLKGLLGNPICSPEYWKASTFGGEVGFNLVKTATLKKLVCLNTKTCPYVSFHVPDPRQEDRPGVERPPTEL
Assay: Inhibition of ovine COX1 using arachidonic acid as substrate incubated for 1 min prior to substrate addition measured for 25 secs by TMPD-based chromogenic assay
Outline: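 COX-1 purified from ram seminal vesicles by chromatography. Reaction in Tris HCl buffer (100 mM, pH 8.0) with hematin, EDTA (3 mM) and enzyme, preincubated with test compound at 25 °C for 1 min. Started with arachidonic acid plus TMPD. Nonenzymatic oxidation subtracted before calculating percent inhibition.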

Compound | IC50 [µM]
CC(Oc1cc(=O)oc2ccccc12)C(=O)N1CCOCC1 (racemic) | 5.03
CC(Oc1cc(=O)oc2ccccc12)C(=O)N1CCCC1 (racemic) | 13.7
CC(Oc1cc(=O)oc2ccccc12)C(=O)Nc1ccc(C(F)(F)F)cc1C#N (racemic) | 9.6
CC(Oc1cc(=O)oc2ccccc12)C(=O)Nc1ccncc1 (racemic) | 9.64

These reach a lower IC50. Values come first.

IC50 [µM] | Compound
4.61 | Cc1c(Cl)cccc1NC(=O)C(C)Oc1cc(=O)oc2ccccc12 (racemic)
4.6 | CC(Oc1cc(=O)oc2ccccc12)C(=O)Nc1ccc(N2CCOCC2=O)cc1 (racemic)
3.33 | CC(Oc1cc(=O)oc2ccccc12)C(=O)NC12CC3CC(C)(CC(C)(C3)C1)C2 (mixture of isomers)
2.98 | CC(Oc1cc(=O)oc2ccccc12)C(=O)Nc1cccc2c(=O)[nH]ccc12 (racemic)
2.26 | COc1ccc(NC(=O)C(C)Oc2cc(=O)oc3ccccc23)cc1 (racemic)
1.64 | CC(Oc1cc(=O)oc2ccccc12)C(=O)Nc1ccc(F)cc1F (racemic)
